{"data": "Measured values pooled from the literature", "target": "Carbonic anhydrase 2 (CA2, Homo sapiens, UniProt P00918)", "read-out": "enzyme activity", "action": "inhibitor", "note": "Lines come from different studies, so protocols differ."}
{"SMILES": "O=C(Nc1ccc2c(c1)C=CCP(=O)(O)O2)c1ccc(Cl)cc1", "technique": "stopped-flow", "quantity": "Ki", "result": "> 10 µM"}
{"SMILES": "CC(C)c1cc2c(c(O)c1O)[C@@]13CCCC(C)(C)[C@@H]1[C@H](OC3=O)[C@H]2O", "quantity": "IC50", "result": "4.18 nM"}
{"SMILES": "N#C[Se]Cc1cc(=O)oc2cc(O)ccc12", "technique": "stopped-flow", "quantity": "Ki", "result": "> 100 µM"}
{"SMILES": "CC(C)c1cc2c(c(O)c1O)[C@@]13CCCC(C)(C)[C@@H]1[C@@H](O)[C@@H]2OC3=O", "quantity": "Ki", "result": "0.00357 µM"}
{"SMILES": "NC(=S)N/N=C1/c2ccccc2[C@@H]2[C@H]1[C@@H](c1ccc(F)cc1)[C@H](C(=O)c1ccc(F)cc1)[C@H]2c1ccc(F)cc1 (racemic)", "technique": "absorbance", "quantity": "IC50", "result": "605 nM"}
{"SMILES": "O=C(Nc1ccc(F)cc1)Nc1ccc2c(c1)C=CCP(=O)(O)O2", "technique": "stopped-flow", "quantity": "Ki", "result": "> 10 µM"}
{"SMILES": "NC(=S)N/N=C1/c2ccccc2[C@@H]2[C@H]1[C@@H](c1ccccc1)[C@H](C(=O)c1ccccc1)[C@H]2c1ccccc1 (racemic)", "technique": "absorbance", "quantity": "IC50", "result": "1330 nM"}
{"SMILES": "Cc1cc(=O)oc2cc(OCCCC[Se]C#N)ccc12", "technique": "stopped-flow", "quantity": "Ki", "result": "> 100 µM"}
{"SMILES": "CC(C)c1cc2c(c(O)c1O)[C@@]13CCCC(C)(C)[C@@H]1C[C@@H]2OC3=O", "quantity": "Ki", "result": "0.0088 µM"}
{"SMILES": "NC(=S)N/N=C1/c2ccccc2[C@@H]2[C@H]1[C@@H](c1ccc(Cl)cc1)[C@H](C(=O)c1ccc(Cl)cc1)[C@H]2c1ccc(Cl)cc1 (racemic)", "technique": "absorbance", "quantity": "IC50", "result": "298 nM"}
{"SMILES": "O=C(Nc1ccc2c(c1)C=CCP(=O)(O)O2)c1ccc(Br)cc1", "technique": "stopped-flow", "quantity": "Ki", "result": "> 10 µM"}
{"SMILES": "Cc1ccc([C@@H]2[C@@H](C(=O)c3cccs3)[C@H](c3ccco3)[C@H]3/C(=N\\NC(N)=S)c4ccccc4[C@H]32)cc1 (racemic)", "technique": "absorbance", "quantity": "IC50", "result": "844 nM"}
{"SMILES": "CC(C)c1cc2c(c(O)c1O)[C@@]1(C(=O)O)CCCC(C)(C)[C@@H]1CC2", "quantity": "IC50", "result": "3.77 nM"}
{"SMILES": "O=C(Nc1ccc2c(c1)C=CCP(=O)(O)O2)c1ccc2ccccc2c1", "technique": "stopped-flow", "quantity": "Ki", "result": "> 10 µM"}
{"SMILES": "Cc1ccc([C@H]2[C@H](C(=O)c3cccs3)[C@@H](c3cccs3)[C@@H]3c4ccccc4/C(=N/NC(N)=S)[C@@H]32)cc1 (racemic)", "technique": "absorbance", "quantity": "IC50", "result": "562 nM"}
